High-throughput results from PubChem BioAssay.
Most compounds without a hit are left out; they make up all but 2% or so of the library.
Bfl-1 A1 inh = inhibitors of the anti-apoptotic protein A1, read as caspase activation. caspase activation, % (no concentration beside the values). AID 2462. MEF A1-2A-BIM cells, Caspase-Glo 3/7 luminescence, 3 h; percent of clofoctol response, vehicle zero. 330,000 compounds, 0.066% hits;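 active = over half of replicate activation scores above 10%, or exactly half above 10 with the replicate mean above 10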
UPR XBP1 act = adaptive UPR (XBP1) activation. CHO-XBP1 luciferase reporter, IRE1-XBP1 UPR activation, luminescence; percent of tunicamycin response, DMSO as zero. activation, % at 20 µM. 330,000 compounds, 0.33% hits. AID 463104;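 active = versus positive control, 20 µM dose yields 30% or more activation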;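 also: 100% = tunicamycin at 10 µg/mL and 0% = DMSO only wells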
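Material – CHO cell line with stable XBP1 luciferase reporter · Buffer or medium – F12 plus 10% FBS · Compound – single point, 20 µM final compound, 1% DMSO · Schedule – 16-18 h cell attachment at 37 °C, then 6 h compound exposure · Signal – Steady-Glo luminescence read · Benchmarks – high control tunicamycin 10 µg/mL final, low control DMSO vehicle only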
UPR CHOP act = activators of apoptotic arm of unfolded protein response (CHOP); CHO-CHOP luciferase reporter, UPR activation, luminescence; percent of tunicamycin response over DMSO baseline; activation, % at 10 µM; 330,000 compounds, 0.34% hits; AID 449763;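 active = at 10 µM dose, activation of 40% or more, normalized to positive control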;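 also: 100% = tunicamycin at 10 µg/mL and 0% = DMSO alone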
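Assay system: CHO-CHOP cells, stable luciferase reporter of PERK-eIF2a-CHOP signalling / Buffer or medium: F12 plus 10% serum / Compound dosing: one dose, 10 µM in 0.5% DMSO / Times: 6 h compound treatment, 37 °C / Technique: luciferase luminescence / Read-out: % reporter activation, DMSO baseline versus tunicamycin full activation / Benchmarks: tunicamycin and DMSO controls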
MC4R ag barr = agonists of human melanocortin 4 receptor (MC4R) beta-arrestin; activation, % at 8.9 µM; 360,000 compounds, 0.98% hits; P32245; AID 540308; U2OS MC4R beta-arrestin complementation, luminescence; percent of melanotan II response, DMSO zero;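 active = activation above a per-plate cutoff, the mean activation of sample wells on that plate plus 3 SD, cut at about 8% in these data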
Target sequence (P32245 whole entry, looked up): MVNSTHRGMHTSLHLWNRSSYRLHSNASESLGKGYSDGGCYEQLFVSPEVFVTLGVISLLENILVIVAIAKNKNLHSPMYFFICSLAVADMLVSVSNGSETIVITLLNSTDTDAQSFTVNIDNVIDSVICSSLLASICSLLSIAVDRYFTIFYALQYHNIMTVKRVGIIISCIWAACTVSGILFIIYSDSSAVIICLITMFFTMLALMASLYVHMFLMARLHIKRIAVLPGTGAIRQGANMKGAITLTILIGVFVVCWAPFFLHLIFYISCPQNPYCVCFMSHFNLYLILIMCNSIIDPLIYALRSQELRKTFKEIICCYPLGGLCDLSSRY
MC4R antag cAMP = human MC4R antagonism in cAMP assay; P32245; MC4R-expressing cells, MTII-stimulated cAMP, LANCE TR-FRET; inhibition, % at 6.5 µM; 360,000 compounds, 0.48% hits; AID 540295;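 active = inhibition above its plate's cutoff, the mean of tested wells on that plate plus 3 SD, cut at about 29% in these data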;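 also: 0% = Melanotan II alone and 100% = Melanotan II plus saturating MCL0020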
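Test system: U2OS cells stably expressing human melanocortin 4 receptor (MC4R); also added: Melanotan II challenge; compound: 6.5 µM single dose; timing: 30-min compound preincubation, 1-h Melanotan II challenge, 1-h detection, room temperature; signal: Eu-cAMP/anti-cAMP TR-FRET, emission 671 nm; repeats: one well per compound, no replicates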
XBP1 UPR conf = confirmation of adaptive unfolded protein response (XBP1) activators | shares compounds with UPR XBP1 act | CHO-XBP1 IRE1-XBP1 luciferase reporter, luminescence | activation, % at 20 µM | 1,000 compounds, 63% hits;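 active = reporter signal at least 30% of the positive control's activation in two or more of four replicate wells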;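 also: plate controls were DMSO negative control for no effect and tunicamycin 10 µg/mL positive control for full effect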
* = called active by the depositor; ? = inconclusive; · = not tested or not shown.

SMILES	Bfl-1 A1 inh	UPR XBP1 act	UPR CHOP act	MC4R ag barr	MC4R antag cAMP	XBP1 UPR conf
COc1cc(C(=O)NC(C)c2ccc(-n3ccnc3)cc2)cc(OC)c1C (centres undefined)	0	0	0	-2	0	·
C[C@@H]1CN([C@@H](C)CO)C(=O)CCCn2nncc2CO[C@H]1CN(C)C(=O)c1ccc(N2CCN(C)CC2)cc1	·	·	·	0	2	·
CC1=CC(=O)Nc2ncccc2O1	·	·	·	0	-1	·
CNc1ccccc1C(=O)OC	1	1	0	-2	16	·
C[C@@H]1CN([C@@H](C)CO)C(=O)CCCn2nncc2CO[C@H]1CN(C)Cc1ccc2cccnc2c1	·	·	·	3	0	·
CC1CCCN(c2ccc(C(=O)NCc3cccs3)cn2)C1 (centres undefined)	0	38*	5	1	-2	32*
COc1cccc(C(=O)Nc2ccc3c(c2)C(=O)c2ccccc2C3=O)c1	-2	91*	24	1	-12	4
O=C(NCc1ccccn1)C(=O)Nc1ccccc1	0	4	5	1	9	·
C[C@@H]1CN([C@H](C)CO)S(=O)(=O)c2ccc(Br)cc2O[C@@H]1CN(C)C(=O)NC1CCCC1	·	·	·	-1	1	·
C[C@H](NC(=O)c1ccccc1)C(=O)OCC(=O)Nc1ccc(Cl)cn1	·	·	·	0	4	·
CCC(CO)Nc1ccn2nc(-c3cccs3)cc2n1 (centres undefined)	·	·	·	0	15	·
CSc1ccc(OC2(C)CCN(Cc3ccc(OC(F)(F)F)cc3)C2)cc1 (centres undefined)	·	·	·	0	-4	·
O=C(CCSc1nnc2ccccn12)Nc1ccc(F)cc1	0	-1	0	0	9	·
CCOC(=O)C1(C)CCN1C(=O)c1ccc(SC(F)(F)F)cc1 (centres undefined)	·	·	·	-2	9	·
O=C(NCC1CC1)c1cccc2c1C(=O)c1ccc(-c3ccc(OC(F)(F)F)cc3)cc1S2(=O)=O	1	41*	20	-1	-4	42*
COc1cccc(-c2nc(NC3CCCC3)c3ccccc3n2)c1O	0	15	-1	0	21	·
CC(C)CCOc1ccc(-c2c(=O)n(OCc3ccc([N+](=O)[O-])cc3)c3ccccc3[n+]2[O-])cc1	-1	41*	16	-1	8	6
CC(C)CCNC(=O)C1(C)CCN1Cc1ccc2ccccc2c1 (centres undefined)	·	·	·	2	11	·
Cc1ccc2nc(/C(C#N)=C/c3ccc(O)c(O)c3)[nH]c2c1	-5	43*	36	-3	1	33*
Cc1ccc(C)c(S(=O)(=O)NCC(=O)Nc2sc3c(c2C(N)=O)CCC(C)C3)c1 (centres undefined)	?	32*	9	4	2	24
CCn1nc(C)cc1C(=O)Sc1cccc(Cl)c1	-1	49*	5	-1	22	5
COc1ccc(OC)c(C(O)c2ncc(-c3ccccc3OC)[nH]2)c1 (centres undefined)	·	·	·	0	0	·
COc1ccc(/C=N/Nc2cc(C)nc3ccc(Br)cc23)cc1	-1	32*	20	16*	7	36*
COCCCn1c(=NC(=O)c2ccccc2)c(C#N)cc2c(=O)n3cccc(C)c3nc21	-1	43*	3	-1	0	-2
CCOC(=O)c1c(NC(C)=O)sc2c(OCC(O)CNC(C)(C)C)c(Br)ccc12 (centres undefined)	0	62*	1	3	9	111*
SMILES	Bfl-1 A1 inh	UPR XBP1 act	UPR CHOP act	MC4R ag barr	MC4R antag cAMP	XBP1 UPR conf
Cc1ccc2c(c1)c(N=NC(N)=S)c(O)n2Cc1ccccc1	0	33*	9	8	-27	41*
CCc1nc2ccc(C(=O)N3CCN(S(=O)(=O)CC)CC3)cn2c1N(CC)C(=O)NCCc1ccccc1	·	·	·	1	8	·
COc1ccc2nc(NC(=O)c3cccc(-c4cc5ccccc5oc4=O)c3)sc2c1	0	78*	25	1	0	55*
Cc1cc(N2O[C@]34C=C[C@]25C[C@@H](O)CC[C@]5(C)C3CC[C@]2(C)[C@@H]([C@H](C)/C=C/[C@H](C)C(C)C)CC[C@H]24)no1 (some centres undefined)	·	41*	3	0	1	-1
Nc1nc(SCc2ccc(Cl)cc2Cl)nc2nc3c(cc12)CCCC3	0	59*	3	4	-3	133*
COc1cccc(S(=O)(=O)N(C)C[C@H]2OCc3cnnn3CCCC(=O)N([C@@H](C)CO)C[C@H]2C)c1	·	·	·	2	3	·
CC(C)OC(=O)c1ccc(NC(=O)c2ccccc2)cc1	-4	1	5	0	-15	·
CC/C(=N/Nc1ccccc1Cl)c1cnnc(-c2ccccc2)n1	0	3	-1	-1	1	·
COc1ccc(C(=O)N/C(=C/c2cccs2)c2nc3ccccc3[nH]2)cc1OC	2	-2	0	-1	-6	·
Cc1nn(Cc2ccccc2)c(C)c1NC(=O)CSc1nc(C2CC2)nc2c1cnn2-c1ccccc1	1	202*	26	-1	1	333*
CC(C)(C)c1ccc(C(=O)Nc2ccc(O)c3c(=O)cc(-c4cccc(Cl)c4)oc23)cc1	?	55*	21	1	9	52*
CC1(C(=O)Nc2ccc3c(c2)OCCO3)CCN1C(=O)c1ccco1 (centres undefined)	·	·	·	0	3	·
CCOC(=O)c1ccc(N2Cc3ccccc3C2=NC(=O)c2cccc([N+](=O)[O-])c2)cc1	-1	56*	16	-1	3	5
COCCNC(=O)C1CCCN(Cc2ccccc2F)CC1 (centres undefined)	·	·	·	-2	-8	·
O=[N+]([O-])c1ccc(-c2ccc(/C=N/Nc3nc(NCc4ccccc4)nc(N4CCOCC4)n3)o2)cc1	0	47*	34	-1	-3	25
Cn1cc(Cc2ccc(C(=O)NCc3ccccc3)cn2)c2ccccc21	·	·	·	-1	7	·
Cc1c(/C=N\NC(=O)C2(C)CC2(Cl)Cl)cnn1C (centres undefined)	0	-1	4	-1	-2	·
O=S(=O)(c1cccnc1)N1CCCC(Nc2ccc(F)c(F)c2)C1 (centres undefined)	·	·	·	-1	4	·
Cn1cccc1Cc1nnc(SCC(=O)Nc2nc3ccccc3s2)n1CCc1ccccc1	0	30*	5	6	-4	13
O=c1[nH]c(CSc2ncnc3sc(-c4ccccc4)cc23)nc2ccccc12	0	87*	1	0	7	142*
